Experimental data as given in ChEMBL document CHEMBL5346974, “Discovery of 5-Phenylpyrazolopyrimidinone Analogs as Potent Antitrypanosomal Agents with In Vivo Efficacy” (J Med Chem, 2023).
Active and inactive are the calls of the source. No cut-off for these calls is given here.

Assays:
Type in all cases: functional, organism-based
[1] = system: Trypanosoma brucei brucei; assay: In vivo antitrypanosomal activity against Trypanosoma brucei brucei infected stage-I po dosed mouse model of HAT assessed as clearance of parasitemia treated twice daily for 5 consecutive days; details: dose 6.25-50 mg/kg, time 5.0 day
How it was run: (§1)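 Mice in groups of three were infected IP with 10^4 T. b. brucei Squib 427 […]. Parasitemia was checked by tail-vein blood microscopy up to 63 dpi, plus SL RNA qPCR on survivors.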

[2] = system: Trypanosoma brucei brucei; assay: In vivo antitrypanosomal activity against Trypanosoma brucei brucei infected stage-I mouse model of HAT assessed as clearance of peripheral blood parasites at 50 mg/kg, po twice daily for 5 consecutive days measured for 60 days of post infection; details: time 60.0 day; how it was run: as §1
[3] = system: Trypanosoma brucei brucei; assay: In vivo antitrypanosomal activity against Trypanosoma brucei brucei infected stage-I mouse model of HAT assessed as clearance of peripheral blood parasites at 50 mg/kg, po twice daily for 5 consecutive days; details: time 5.0 day; how it was run: as §1

SMILES | Activity [1] | Activity [2] | Activity [3]
CC(C)c1n[nH]c2c(=O)[nH]c(-c3ccc(F)cc3)nc12 | Dose-Dependent Effect | Active | –
Cc1ccc(C(=O)Nc2ccc(S(=O)(=O)O)c3cc(S(=O)(=O)O)cc(S(=O)(=O)O)c23)cc1NC(=O)c1cccc(NC(=O)Nc2cccc(C(=O)Nc3cc(C(=O)Nc4ccc(S(=O)(=O)O)c5cc(S(=O)(=O)O)cc(S(=O)(=O)O)c45)ccc3C)c2)c1 | – | – | Active
